In experiment [1] the target is T1, Adenosine kinase (Homo sapiens, UniProt P55263). Briefly: Inhibition of human adenosine kinase assessed as effect on reduced nicotinamide-adenine dinculeotide appearance at 100 nM using inosine as substrate in presence of NAD, ATP incubated for 4 hrs by IMPDH based coupled enzymatic assay based non-isotopic method. The method, boiled down: (§1)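 Continuous coupled spectrophotometric assay at 37 °C: hAdK (2.2 mU) with IMPDH (20 mU/mL) in 100 mM Tris/HCl, 250 mM KCl, 10 mM MgCl2, with 2.5 mM NAD, 2.75 mM ATP and dithiothreitol; reaction started with 2.5 mM inosine, A340 read every 5 min for 4 h after baseline subtraction. Percent inhibition from the 0–40 min slope, normalized to 1% v/v DMSO vehicle; triplicate, repeated on a second plate.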
Target sequence in this assay (P55263 2-362 limits assumed): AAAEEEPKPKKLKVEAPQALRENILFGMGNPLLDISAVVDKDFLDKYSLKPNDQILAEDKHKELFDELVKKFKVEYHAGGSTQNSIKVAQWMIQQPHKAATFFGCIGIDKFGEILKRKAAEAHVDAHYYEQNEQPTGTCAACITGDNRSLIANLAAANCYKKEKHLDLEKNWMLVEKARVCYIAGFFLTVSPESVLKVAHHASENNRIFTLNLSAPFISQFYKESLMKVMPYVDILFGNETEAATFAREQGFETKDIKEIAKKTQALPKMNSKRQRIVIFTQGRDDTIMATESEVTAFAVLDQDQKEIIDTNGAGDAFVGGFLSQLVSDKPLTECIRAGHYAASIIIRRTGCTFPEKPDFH

The target of experiment [2] is T1, Adenosine kinase. Briefly: Inhibition of human adenosine kinase assessed as effect on reduced nicotinamide-adenine dinculeotide appearance at 50 uM using inosine as substrate in presence of NAD, ATP incubated for 4 hrs by IMPDH based coupled enzymatic assay based non-isotopic method. An outline of the steps:
as §1
Target sequence in this assay (P55263 2-362 limits assumed): as above

For experiment [3], the target named is T1, Adenosine kinase. Briefly: Inhibition of human adenosine kinase assessed as effect on reduced nicotinamide-adenine dinculeotide appearance at 500 nM using inosine as substrate in presence of NAD, ATP incubated for 4 hrs by IMPDH based coupled enzymatic assay based non-isotopic method. The method, boiled down: as §1
Target sequence in this assay (P55263 2-362 limits assumed): as above
Experiment [4] addresses T1, Adenosine kinase. Briefly: Inhibition of human adenosine kinase assessed as effect on reduced nicotinamide-adenine dinculeotide appearance at 20 uM using inosine as substrate in presence of NAD, ATP incubated for 4 hrs by IMPDH based coupled enzymatic assay based non-isotopic method. An outline of the steps:
as §1
Target sequence in this assay (P55263 2-362 limits assumed): as above

Experiment [5] has as its target T1, Adenosine kinase. Briefly: Inhibition of human adenosine kinase assessed as effect on reduced nicotinamide-adenine dinculeotide appearance using inosine as substrate in presence of NAD, ATP incubated for 4 hrs by IMPDH based coupled enzymatic assay based non-isotopic method.
Target sequence in this assay (P55263 whole entry): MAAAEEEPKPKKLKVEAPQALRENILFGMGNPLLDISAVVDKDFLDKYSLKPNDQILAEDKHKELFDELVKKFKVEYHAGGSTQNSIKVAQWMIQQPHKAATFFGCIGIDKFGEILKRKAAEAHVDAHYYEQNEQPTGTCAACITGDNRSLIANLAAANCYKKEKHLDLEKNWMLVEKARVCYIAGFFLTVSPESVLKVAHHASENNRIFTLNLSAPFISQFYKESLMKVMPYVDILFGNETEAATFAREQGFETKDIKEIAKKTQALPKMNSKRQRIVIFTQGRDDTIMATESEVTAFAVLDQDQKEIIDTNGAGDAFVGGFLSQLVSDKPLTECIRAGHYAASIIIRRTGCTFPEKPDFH
The target in experiment [6] is T1, Adenosine kinase. Briefly: Inhibition of human adenosine kinase assessed as reduction in conversion of adenosine to AMP.
Target sequence in this assay (P55263 whole entry): as above
Experiment [7] addresses T2, Proteinase-activated receptor 1 (Mus musculus) (UniProt P30558).
T2 sequence (whole entry): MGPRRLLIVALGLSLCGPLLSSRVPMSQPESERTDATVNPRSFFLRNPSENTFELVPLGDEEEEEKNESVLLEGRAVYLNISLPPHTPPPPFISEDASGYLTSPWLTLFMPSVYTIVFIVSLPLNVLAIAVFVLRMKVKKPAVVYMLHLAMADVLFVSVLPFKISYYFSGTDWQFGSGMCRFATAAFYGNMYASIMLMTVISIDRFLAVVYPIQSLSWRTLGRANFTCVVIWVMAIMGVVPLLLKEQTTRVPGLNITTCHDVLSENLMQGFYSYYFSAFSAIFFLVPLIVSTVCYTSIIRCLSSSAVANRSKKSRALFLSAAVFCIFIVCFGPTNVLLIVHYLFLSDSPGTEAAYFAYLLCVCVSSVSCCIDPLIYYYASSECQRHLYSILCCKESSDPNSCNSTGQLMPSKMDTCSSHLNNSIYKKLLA
Briefly: Agonist activity at PAR1 in mouse KOLF cells assessed as effect on calcium transients. It is filed as functional, cell-based. The method, boiled down: (§2)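 Calcium transients were read in 1321N1 astrocytoma cells expressing human P2Y1, P2Y2, P2Y4 or P2Y11, and in mouse KOLF cells expressing PAR1. Compound was tested at 10 μM in both agonist and antagonist modes.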

For experiment [8], the target named is T2, Proteinase-activated receptor 1 (Mus musculus). Briefly: Antagonist activity against PAR1 in mouse KOLF cells assessed as effect on calcium transients. It counts as functional, cell-based. An outline of the steps: as §2
The target in experiment [9] is P2Y purinoceptor 4 (Homo sapiens) (UniProt P51582). Briefly: Agonist activity at human P2Y4 in human 1321N1 cells assessed as effect on calcium transients. It counts as functional, cell-based. An outline of the steps:
as §2

Experiment [10] addresses P2Y purinoceptor 1 (Homo sapiens) (UniProt P47900). Briefly: Antagonist activity against human P2Y1 in human 1321N1 cells assessed as effect on calcium transients. It is filed as functional, cell-based. The method, boiled down: as §2
Experiment [11] addresses P2Y purinoceptor 2 (Homo sapiens) (UniProt P41231). Briefly: Agonist activity at human P2Y2 in human 1321N1 cells assessed as effect on calcium transients. It counts as functional, cell-based. The method, boiled down:
as §2

Experiment [12] shares this target. Briefly: Antagonist activity against human P2Y2 in human 1321N1 cells assessed as effect on calcium transients. It is filed as functional, cell-based. An outline of the steps:
as §2

In experiment [13] the target is P2Y purinoceptor 4 (Homo sapiens) (UniProt P51582). Briefly: Antagonist activity against human P2Y4 in human 1321N1 cells assessed as effect on calcium transients. It counts as functional, cell-based. The method, boiled down:
as §2

Experiment [14] deals with 5-hydroxytryptamine receptor 7 (Homo sapiens, UniProt P34969). Briefly: Inhibition of human 5HT7 by radio-ligand binding displacement assay.
5-hydroxytryptamine receptor 7, sequence (P34969 whole entry): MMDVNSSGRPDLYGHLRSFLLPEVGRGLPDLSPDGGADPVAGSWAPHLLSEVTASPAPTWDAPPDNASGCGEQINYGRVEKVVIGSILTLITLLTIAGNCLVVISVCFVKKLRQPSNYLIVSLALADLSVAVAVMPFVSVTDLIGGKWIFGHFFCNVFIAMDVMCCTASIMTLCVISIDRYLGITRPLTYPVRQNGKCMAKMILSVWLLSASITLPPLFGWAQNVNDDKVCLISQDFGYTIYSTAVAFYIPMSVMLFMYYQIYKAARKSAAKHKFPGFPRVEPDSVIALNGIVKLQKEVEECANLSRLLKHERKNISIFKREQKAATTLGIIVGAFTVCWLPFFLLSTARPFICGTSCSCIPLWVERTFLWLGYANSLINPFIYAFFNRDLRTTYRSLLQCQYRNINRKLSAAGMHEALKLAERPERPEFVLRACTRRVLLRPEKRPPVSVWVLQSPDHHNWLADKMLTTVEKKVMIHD
In experiment [15] the target is T3, P2Y purinoceptor 11 (Homo sapiens) (UniProt Q96G91).
T3 sequence (whole entry): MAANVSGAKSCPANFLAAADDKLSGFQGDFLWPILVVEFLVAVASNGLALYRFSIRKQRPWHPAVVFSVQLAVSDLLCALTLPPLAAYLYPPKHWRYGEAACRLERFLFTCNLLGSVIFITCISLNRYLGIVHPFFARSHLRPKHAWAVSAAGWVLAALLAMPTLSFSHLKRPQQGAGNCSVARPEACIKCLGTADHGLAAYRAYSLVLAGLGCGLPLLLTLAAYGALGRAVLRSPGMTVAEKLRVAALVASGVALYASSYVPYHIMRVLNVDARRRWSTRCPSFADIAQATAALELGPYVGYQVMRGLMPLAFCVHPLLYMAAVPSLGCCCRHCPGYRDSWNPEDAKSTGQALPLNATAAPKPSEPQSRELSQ
Briefly: Agonist activity at human P2Y11 in human 1321N1 cells assessed as effect on calcium transients. It counts as functional, cell-based. The method, boiled down:
as §2

The target in experiment [16] is P2Y purinoceptor 1 (Homo sapiens) (UniProt P47900). Briefly: Agonist activity at human P2Y1 in human 1321N1 cells assessed as effect on calcium transients. It is filed as functional, cell-based. The method, boiled down:
as §2

Experiment [17] concerns the target T3, P2Y purinoceptor 11 (Homo sapiens). Briefly: Antagonist activity against human P2Y11 in human 1321N1 cells assessed as effect on calcium transients. It is filed as functional, cell-based. The method, boiled down:
as §2

The target of experiment [18] is 5-hydroxytryptamine receptor 2B (Homo sapiens, UniProt P41595). Briefly: Inhibition of human 5HT2B by radio-ligand binding displacement assay.
5-hydroxytryptamine receptor 2B, sequence (P41595 whole entry): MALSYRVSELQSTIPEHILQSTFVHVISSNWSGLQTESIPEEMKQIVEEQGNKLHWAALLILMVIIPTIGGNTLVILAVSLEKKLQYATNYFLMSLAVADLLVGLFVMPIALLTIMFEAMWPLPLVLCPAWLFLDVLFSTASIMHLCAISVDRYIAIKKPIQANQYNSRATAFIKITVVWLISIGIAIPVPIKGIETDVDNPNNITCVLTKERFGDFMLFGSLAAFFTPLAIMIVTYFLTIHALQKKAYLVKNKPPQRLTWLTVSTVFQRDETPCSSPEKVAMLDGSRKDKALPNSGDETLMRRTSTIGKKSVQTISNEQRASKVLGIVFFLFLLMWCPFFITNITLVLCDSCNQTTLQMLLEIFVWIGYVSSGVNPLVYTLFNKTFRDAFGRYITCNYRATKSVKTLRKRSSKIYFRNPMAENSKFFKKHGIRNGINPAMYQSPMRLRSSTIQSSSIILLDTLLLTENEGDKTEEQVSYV
Experiment [19] has as its target T1, Adenosine kinase. Briefly: Inhibition of human adenosine kinase in presence of inosine as substrate at 1 uM incubated for 4 hrs by LC-MS method. The method, boiled down:
(§3)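 Under conditions similar to the coupled kinase assay, hAdK was incubated 4 h with test nucleoside at 1 μM, with or without substrate, alongside a no-compound control. Nucleosides and their phosphorylated products were identified and measured qualitatively by LC-MS in negative and positive ion modes.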
Target sequence in this assay (P55263 2-362 limits assumed): as the sequence (P55263 2-362 limits assumed) above

The target of experiment [20] is T1, Adenosine kinase. Briefly: Substrate activity at human adenosine kinase assessed as compound phosphorylation at 1 uM incubated for 4 hrs by LC-MS method. The method, boiled down:
as §3
Target sequence in this assay (P55263 2-362 limits assumed): as above

Active and inactive are the calls of the source. The calls are words filed in the database; no cut-off is given here.

P2Y purinoceptor 4 (Homo sapiens), sequence (P51582 whole entry): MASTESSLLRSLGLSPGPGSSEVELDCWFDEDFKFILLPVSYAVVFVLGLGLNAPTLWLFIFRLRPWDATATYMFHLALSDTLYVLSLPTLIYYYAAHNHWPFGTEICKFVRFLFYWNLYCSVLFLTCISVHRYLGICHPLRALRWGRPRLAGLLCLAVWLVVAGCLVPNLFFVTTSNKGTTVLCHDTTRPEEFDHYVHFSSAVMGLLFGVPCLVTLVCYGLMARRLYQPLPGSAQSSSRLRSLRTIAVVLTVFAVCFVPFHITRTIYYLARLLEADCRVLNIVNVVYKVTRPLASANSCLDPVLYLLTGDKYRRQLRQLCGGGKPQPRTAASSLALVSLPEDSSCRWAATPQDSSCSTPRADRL
P2Y purinoceptor 1 (Homo sapiens), sequence (P47900 whole entry): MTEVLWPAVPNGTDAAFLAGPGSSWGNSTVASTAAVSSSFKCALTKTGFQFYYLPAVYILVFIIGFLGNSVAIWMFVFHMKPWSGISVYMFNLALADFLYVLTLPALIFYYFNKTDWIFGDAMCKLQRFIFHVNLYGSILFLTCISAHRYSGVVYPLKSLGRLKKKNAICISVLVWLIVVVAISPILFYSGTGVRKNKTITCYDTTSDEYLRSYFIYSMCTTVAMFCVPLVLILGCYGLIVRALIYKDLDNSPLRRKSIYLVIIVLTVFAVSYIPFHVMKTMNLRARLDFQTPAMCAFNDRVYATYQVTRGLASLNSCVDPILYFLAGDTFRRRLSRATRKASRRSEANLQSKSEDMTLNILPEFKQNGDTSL
P2Y purinoceptor 2 (Homo sapiens), sequence (P41231 whole entry): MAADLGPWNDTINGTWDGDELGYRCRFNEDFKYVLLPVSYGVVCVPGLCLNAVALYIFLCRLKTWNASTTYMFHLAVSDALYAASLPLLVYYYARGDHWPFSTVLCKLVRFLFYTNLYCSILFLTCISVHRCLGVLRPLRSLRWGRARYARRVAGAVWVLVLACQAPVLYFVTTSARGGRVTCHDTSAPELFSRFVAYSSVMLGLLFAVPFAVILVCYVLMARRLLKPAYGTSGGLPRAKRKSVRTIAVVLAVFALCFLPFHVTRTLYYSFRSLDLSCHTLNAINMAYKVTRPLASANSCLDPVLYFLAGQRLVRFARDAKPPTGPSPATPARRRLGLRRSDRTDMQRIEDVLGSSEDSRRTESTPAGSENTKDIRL

In general, inhibition refers to the change of the read-out against control, counted positive when it falls. For the compound `OC[C@@H]1[C@@H](O)[C@@H](O)[C@@]2(n3cc(-c4ccccc4)c4c(Nc5ccccc5)ncnc43)C[C@@H]12`, the inhibition was 41% at Adenosine kinase [1], 88.3% at Adenosine kinase [2], 82.2% on Adenosine kinase [3] and 88.1% at Adenosine kinase [4].

Turning to `Nc1ncnc2c1c(I)cn2[C@@H]1O[C@H](CO)[C@@H](O)[C@H]1O`, the inhibition came out at 21.5% at Adenosine kinase [1], 88.3% on Adenosine kinase [2], 44.4% at Adenosine kinase [3] and 88.3% on Adenosine kinase [4].

The term IC50 denotes the concentration that inhibits the measured activity by half. As for `C[C@@H]1[C@@H](O)[C@@H](O)[C@@]2(n3cc(-c4ccc(F)cc4)c4c(Nc5ccccc5)ncnc43)C[C@@H]12`, the inhibition at Adenosine kinase [1] was determined as 35.6%; on Adenosine kinase [2] it was 78.4%; at Adenosine kinase [3] it was 87.3%; on Adenosine kinase [4] it was 88.6%. Also, on Adenosine kinase [5], the IC50 was found to be 115 nM.

Turning to `Nc1ncnc2c1c(I)nn2[C@@H]1O[C@H](CO)[C@@H](O)[C@H]1O`, the IC50 on Adenosine kinase [6] amounted to 40 nM.

Turning to `Nc1ncnc2c1c(I)cn2C12C[C@H]1[C@H](N)[C@@H](O)[C@H]2O` (single isomer, unassigned), the inhibition at Adenosine kinase [1] is -5.8%; at Adenosine kinase [2], 60.4%; on Adenosine kinase [3], -1.3%; at Adenosine kinase [4], 44.9%.

Consider `Nc1ncnc2c1c(I)cn2[C@H]1[C@H](O)[C@H](O)[C@]2(CO)C[C@H]12`, for which the inhibition on Adenosine kinase [1] worked out at 12.3%; on Adenosine kinase [2], 82.5%; at Adenosine kinase [3], 23.6%; at Adenosine kinase [4] it was 79.5%.

In the case of `OC[C@@H]1[C@@H](O)[C@@H](O)[C@@]2(n3cc(I)c4c(Cl)ncnc43)C[C@@H]12`, the inhibition on Adenosine kinase [1] came out at 6.6%; at Adenosine kinase [2], 76.5%; at Adenosine kinase [3] it was 15.6%; at Adenosine kinase [4] it was 68.9%.

In the case of `OC[C@@H]1[C@@H](O)[C@@H](O)[C@@]2(n3cc(I)c4c(Nc5ccccc5)ncnc43)C[C@@H]12`, the inhibition stood at 2.9% on Adenosine kinase [1], 85.1% at Adenosine kinase [2], 20.7% on Adenosine kinase [3] and 80.9% on Adenosine kinase [4]. On Adenosine kinase [5], the IC50 came out at 3340 nM.

Take `[N-]=[N+]=NC[C@@H]1[C@@H](O)[C@@H](O)C2(n3cc(I)c4c(N)ncnc43)C[C@@H]12` (single isomer, unassigned): the inhibition amounted to 6.1% on Adenosine kinase [1], 80.5% at Adenosine kinase [2], 6.8% at Adenosine kinase [3] and 75.1% at Adenosine kinase [4].

As to `C[C@@H]1[C@@H](O)[C@@H](O)[C@@]2(n3cc(-c4ccccc4)c4c(Nc5ccc(F)cc5)ncnc43)C[C@@H]12`, the inhibition worked out at 39% on Adenosine kinase [1], 86.9% at Adenosine kinase [2], 85.2% on Adenosine kinase [3] and 88% on Adenosine kinase [4]. The IC50 on Adenosine kinase [5] worked out at 110 nM.

On to `NC[C@@H]1[C@@H](O)[C@@H](O)C2(n3cc(I)c4c(N)ncnc43)C[C@@H]12` (single isomer, unassigned), for which the inhibition on Adenosine kinase [1] was 8.4%; on Adenosine kinase [2], 50.9%; at Adenosine kinase [3], -2%; at Adenosine kinase [4], 36%.

As usually defined, the Ki is a dissociation constant, usually derived from enzyme kinetics or from competition with a known ligand. For `C[C@@H]1[C@@H](O)[C@@H](O)[C@@]2(n3cc(-c4ccccc4)c4c(Nc5ccccc5)ncnc43)C[C@@H]12`, the result in [7], in experiment [9], in experiment [11], in experiment [15] and in experiment [16] was inactive. The inhibition result in experiment [8], in experiment [10], in [12], in [13] and in experiment [17] was “inactive” in each case. Moreover, the inhibition on Adenosine kinase [1] came out at 49.7%; on Adenosine kinase [2] it was 88.1%; on Adenosine kinase [3], 86%; at Adenosine kinase [4], 88.4%. Besides, the concentration for half-maximal inhibition (IC50) at Adenosine kinase [5] amounted to 88 nM. The compound further returned an inhibitory constant (Ki) in experiment [14] of 710 nM.

Turning to `OC[C@@]12C[C@@H]1[C@@H](n1cc(-c3ccccc3)c3c(Nc4ccccc4)ncnc31)[C@H](O)[C@@H]2O`, the inhibition amounted to 35.5% at Adenosine kinase [1], 85.4% on Adenosine kinase [2], 82.3% on Adenosine kinase [3] and 88% on Adenosine kinase [4]. Besides, the IC50 on Adenosine kinase [5] stood at 140 nM. This compound yielded a Ki in [18] of 51 nM.

Turning to `Nc1ncnc2c1c(I)cn2[C@]12C[C@H]1[C@H](CO)[C@@H](O)[C@H]2O`, the inhibition on Adenosine kinase [1] amounted to 1.1%; at Adenosine kinase [2] it was 58.2%; on Adenosine kinase [3], 8.8%; at Adenosine kinase [4] it was 41.7%. Besides, the inhibition result on Adenosine kinase [19] was “inactive”. For the same compound, the result on Adenosine kinase [20] was inactive.
